In article PMC5677568 (Structure (London, England : 1993), 2017):

Legend:
Test in all cases: Isothermal titration calorimetry
Assay type in all cases: binding
Details in all cases: read-out: Values shown are Kd
[1] = target: RBC36
Outline: (§1)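 N-terminally His6-tagged VLR ectodomains were expressed in Hi5 insect cells or by transient transfection of 293S cells, then purified by Ni-NTA and Superdex75 size exclusion. Protein was dialysed overnight into the ITC buffer, and lyophilised glycans were dissolved in the dialysate. Cell concentration was set by A280 with calculated extinction coefficients. Titration used 16 injections of 2.45 μL (1 s each, 180 s apart) at 5 μCal reference power. The single-site fit gave Kd and ΔH.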

[2] = target: UEA-1
Outline: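 Commercial UEA-1 lectin was dialysed overnight into the ITC buffer, and lyophilised glycans were dissolved in the dialysate. Cell concentration was set by A280 with a calculated extinction coefficient. Titration used 16 injections of 2.45 μL (1 s duration, 180 s spacing) at 5 μCal reference power. Integrated peaks were fitted to a single-site model to give Kd and ΔH.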

[3] = target: O13
Outline: as §1

[4] = target: Tn4-22
Outline: as §1

| Compound | Kd [1] [µM] | Kd [2] [µM] | Kd [3] [µM] | Kd [4] [µM] |
| --- | --- | --- | --- | --- |
| C[C@@H]1O[C@@H](O[C@H]2[C@H](O[C@H]3[C@H](O)[C@@H](O)C(O)O[C@@H]3CO)O[C@H](CO)[C@H](O)[C@@H]2O)[C@@H](O)[C@H](O)[C@@H]1O (stereo partly drawn) [2′-fucosyllactose, 2′-fucosyllactose, Fucα1-2Galβ1-4Glc] | 57.1 | 12.5 |  |  |
| CC(=O)N[C@H]1C(O)O[C@H](CO)[C@@H](O[C@@H]2O[C@H](CO)[C@H](O)[C@H](O)[C@H]2O[C@@H]2O[C@@H](C)[C@@H](O)[C@@H](O)[C@@H]2O)[C@@H]1O (stereo partly drawn) [H-trisaccharide, blood group H-trisaccharide type II, Fucα1-2Galβ1-4GlcNAc] | 8.3 | 8.1 | 2.6 | 6.9 |
| CC(=O)N[C@H]1[C@H](O[C@H]2[C@@H](O)[C@@H](CO)O[C@@H](O[C@H]3[C@H](O)[C@@H](O)C(O)O[C@@H]3CO)[C@@H]2O)O[C@H](CO)[C@@H](O[C@@H]2O[C@H](CO)[C@H](O)[C@H](O)[C@H]2O)[C@@H]1O (stereo partly drawn) [LNnT, lacto-N-neotetraose, Galβ1-4GlcNAcβ1-3Galβ1-4Glc] |  |  | 160 | 16.2 |
| CC(=O)N[C@H]1C(O)O[C@H](CO)[C@@H](O[C@@H]2O[C@H](CO)[C@H](O)[C@H](O)[C@H]2O[C@@H]2O[C@@H](C)[C@@H](O)[C@@H](O)[C@@H]2O)[C@@H]1O[C@@H]1O[C@@H](C)[C@@H](O)[C@@H](O)[C@@H]1O (stereo partly drawn) [Lewis-Y, Lewis-Y antigen tetrasaccharide, Fucα1-2Galβ1-4(Fucα1-3)GlcNAc] |  | 19.8 |  |  |
